Source: the EternaBench riboswitch data

Test system: MS2 coat protein
Assay: apparent Kd, MS2 coat protein; higher = weaker binding; RNA-MaP array; FMN 200 µM where present
Outline: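 In 100 mM Tris-HCl pH 7.5, 80 mM KCl, 4 mM MgCl2, BSA, DTT, yeast tRNA and Tween-20, SNAP-549-labelled MS2 coat protein was titrated from 0.7 or 1.5 nM, doubling to 3 µM, over designs transcribed by stalled E. coli RNA polymerase on Illumina sequencing-chip clusters. This was done first without ligand, then with ligand held constant. After green signal was normalised to red-channel RNA signal and control-cluster median Fmax, the apparent Kd was taken as the median of filtered per-cluster binding-curve fits.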

[1] = designed as: OFF switch for flavin mononucleotide, no ligand
[2] = ligand present: flavin mononucleotide, designed as: OFF switch for flavin mononucleotide
[3] = designed as: ON switch for flavin mononucleotide, no ligand
[4] = ligand present: flavin mononucleotide, designed as: ON switch for flavin mononucleotide

Sequence	apparent Kd [1]	apparent Kd [2]	apparent Kd [3]	apparent Kd [4]
AUUAUAUAGGUAGGAUAUAGAAUAUUAUUUUAACAUGAGGAUCACCCAUGUAACCUUAUGUGUAGCUAGAAGGACCAUUUAUUA	78 nM	154 nM	–	–
AUUAUAUAGUCAGGAUAUAGAAUAUUAUUUUAACAUGAGGAUCACCCAUGUAACCUUAUGUGUAGCUAGAAGGGACAUUUAUUA	85.5 nM	131 nM	–	–
AUUAUGACCGAGUUAUACUUCUAAACAUGAGGAUCACCCAUGUAGGAUAUCAGCACGAUAAGUGCUGAGAAGGACAUCUCGGUC	13.7 nM	14.6 nM	–	–
AUUAUGUAAGGAUAUCUUACAUGUGACUUCGGUCACUGUCAAGAGAAGGUACAUGAGGAUCACCCAUGUAUGAC	14 nM	16.3 nM	–	–
AUUAUUAUAAAUUAAGGAAGAAUCAGAAGGCGUUACAUGAGGAUCACCCAUGUUUUGUAUAGUAACGAGGAUAUGAUAUGGAAA	17.5 nM	14 nM	–	–
AUUAUUAUAUUAUACAUGAGGAUCACCCAUGUUAUAAGUCAUGAGGAUAUGGUAUUGUAGUUAUUCCAGAAGGCAUUUAACUUA	–	–	11.4 nM	7.05 nM
AUUAUUGACGUAGGAUAUUCUUACAUGAGGAUCACCCAUGUUAUUUGGGAACUAGGAAUAUUUUAGAAGAAGGACGUUGUUAAA	–	–	230 nM	173 nM
AUUAUUUAUAGUUAUUGGUAUUUGACAGAAGGUGAAAGUGUCACAUGAGGAUCACCCAUGUUCUUCAAGGAUAUGUUGGUAUAC	–	–	66.1 nM	11.8 nM
AUUAUUUAUAGUUAUUUUUAUUUUACAGAAGGUGAAUUAUUUACAUGAGGAUCACCCAUGUUCUUCAAGGAUAUGUUGUUAUAC	–	–	49.4 nM	22.1 nM
AUUCAGUCAGGAUAUCGUUAAUUUAAUUGUUUGUUUUAGUUCGAGAAGGGACAUGAGGAUCACCCAUGUACUUA	25.9 nM	27.3 nM	–	–
AUUCAGUCAGGAUAUCGUUAAUUUAAUUGUUUGUUUUAGUUCGAGAAGGGACAUGAGGAUCACCCAUGUACUUU	20.2 nM	19.3 nM	–	–
AUUGAGAUAGCGAUAUGAUCGAGAGAUCAUGUCGCUAAGUUUAGAAGGACAUGAGGAUCACCCAUGUAGGAUAUGGGAGUAGAA	–	–	128 nM	57.5 nM
AUUGAUAGCACAGGAUAUUGAGAUUUGAAUUGACAAGAAGGGUGUACAUGAGGAUCACCCAUGUAAUGGCUGCCUCGUUGAUUA	57.8 nM	132 nM	–	–
AUUGAUGUUGAGGAUAUGCUUUUAUUUAUUAUAGCAGAAGGCGAUACAUGAGGAUCACCCAUGUUCAUGGCUUU	11.8 nM	14.9 nM	–	–
AUUUAGAGAGGAUAUAUAUUGUGAAACAUGAGGAUCACCCAUGUAAUAAUAUGGAUGUAAAUAGAAGGCUCAUUUA	38.1 nM	34.9 nM	–	–
AUUUAUGGCCAGAAGGACAUGAGGAUCACCCAUGUAGGAUAUGGACGAUUUUGCUCGGCGGUUCGUUAAGAAAGCACCGGUGGU	–	–	16.5 nM	7.39 nM
AUUUAUGUCAUAGGAUAUAUAAAUAAAUUUAUAACAUGAGGAUCACCCAUGUACUUUAGUAUGAGGUAGAAGGAUGAUAAGAGU	–	–	35.1 nM	26.7 nM
AUUUCCAGAGGAUAUGCGAGGGUGUACCUCUAACAGCGCAAACAUGAGGAUCACCCAUGUAGAAGGCUGAUCAU	56.5 nM	54.8 nM	–	–
AUUUCGUUAGCAGGAUAUGGACAGGCCUGUCCGUAUUGAGUCAGUAACAUGAGGAUCACCCAUGUCCAGAAGGGCUCGAAGUAU	7.83 nM	15.3 nM	–	–
AUUUGACACGUAGGAUAUCGCUUAAAUUUAACACGAGAAGGACGAACAUGAGGAUCACCCAUGUAUCAUGGAGUAGAUAAUUUG	115 nM	329 nM	–	–
AUUUUAAAGGGAGGAUAUACAUGAGGAUCACCCAUGUAAACGUGAGGAUCACCCAUGUAAACAAUGUAGAAGGCCUAUAUCUAU	86 nM	74.1 nM	–	–
AUUUUUUGUCAUGUACAUGAGGAACAUGAGGAUCACCCAUGUAGAAGGAAUUUUUUUAAGUUUAGUUAGGAUAUACAUAUAUUA	47.7 nM	28.6 nM	–	–
CAAACGUGAGGAUAUACAUGAGGAUCACCCAUGUGCUCCUCUAAACUGAAGAAGUAAUGUAGAAGGCACGUUUG	39.2 nM	17.7 nM	–	–
CAAAGUAGCACAGGAUAUCAUACAUGAGGAUCACCCAUGUCAAGAAGCAAAUGAGAAGGGUGCAGACGGUGUUGGAGCGGUUGC	–	–	68.6 nM	7.02 nM
CAAUUUAUAUCAGGAUAUACAAUACAAUUAUUAGUAGAAGGGAUUAAUACAUGAGGAUCACCCAUGUCAUGUGUCAUAAUAACC	22.6 nM	18.1 nM	–	–
CAAUUUAUUGCAGGAUAUACAAUACAAUGAUUAGUAGAAGGGUAUAAUACAUGAGGAUCACCCAUGUCAUGUGUCAUAAUAACC	36.7 nM	27.6 nM	–	–
CACAAGUAUAACGAUUUCAAGGCACAGGAUAUGAGUGUGCACAUGAGGAUCACCCAUGUUAUAACUUAGAAGGGUGACCAUCGC	–	–	402 nM	433 nM
CACAGGGAUUCAGGAUAUAUUAGCCGAGGCCGCGUAGAAGGGAAAUCCUGACAUGAGGAUCACCCAUGUCGACCCGCCUUCCAC	–	–	24.2 nM	25.3 nM

Sequence	apparent Kd [1]	apparent Kd [2]	apparent Kd [3]	apparent Kd [4]
CACAGGGAUUCAGGAUAUAUUAGCCGAGGCCGCGUAGAAGGGAAAUCCUGACAUGAGGAUCACCCAUGUUAACCCGCCUUCCAU	–	–	37.6 nM	42 nM
CACCCUGAUGUCAGGAUAUGCGCGUCGCGCCUCGAGCAGAAGGGACAUGAGGAUCACCCAUGUUGUCUCUUGGG	48.9 nM	98.7 nM	–	–
CACCGUAACAGAGGAUAUGAUACAUGAGGAUCACCCAUGUAAUAAAUGAGAAUUUCGAAUGUACCUCAGAAGGCUGGAACCGGC	45.7 nM	96.6 nM	–	–
CACCGUUAGCGAGGAUAUCGUACAUGAGGAUCACCCAUGUAAUAAAUGAGAAUUUCGGAUGUAUGCGAGAAGGCGCAAAUCGGC	59 nM	43.4 nM	–	–
CACGAUCAUGUAGGAUAUAUACUGGAAUACAGUAUAGAAGGACAUGAGGAUCACCCAUGUUAAGUGCCUCCAAGUAAGAUCGUG	17 nM	23 nM	–	–
CACGAUGAUGUAGGAUAUAUGCUGGAAUACAGCAUAGAAGGACAUGAGGAUCACCCAUGUUAAGUGCCUCCAAGUAACAUCGUG	15.4 nM	22.4 nM	–	–
CACGCAUGUGGAGGAUAUGCAGUUAACAUUAGCGCAGAAGGCCACAUGAGGAUCACCCAUGUCCGGCAUUAGCCGAUGUUGAUC	139 nM	227 nM	–	–
CACGUCAGGAAACGGAGCGGCCAACAUGAGGAUCACCCAUGUGAGGAUAUGCCUACUAAAAGUAGGCAGAAGGCGCAAUUGGCA	29.1 nM	39.9 nM	–	–
CACGUCUGGAAACGGAGCGGCCAACAUGAGGAUCACCCAUGUGAGGAUAUGCCUACUAAAAGUAGGCAGAAGGCGCAAUUGGCA	31.2 nM	44.7 nM	–	–
CACGUGUAAGGAUAUGACAAUGGUAUCUUCGGAUACCAUUGUCAGAAGGUACAUGAGGAUCACCCAUGUAACAC	16.1 nM	26.8 nM	–	–
CACUCACAUGAGGAUCACCCAUGUCCUAGCAGGUCAGGAUAUAGCUCGGAUGCGUUGAGUCUAGAAGGGACACGUU	–	–	96.7 nM	62.5 nM
CACUGCAAUGUAGGAUAUCGACUGGAUAACAGUCGAGAAGGACAUGAGGAUCACCCAUGUACUAUGAGUGAAUAAUAAGCAGUG	89 nM	950 nM	–	–
CAGAAGUCAGGAUAUGCAUGGCGGGACUUGCGUCGUGGCGUGCAGAAGGGACAUGAGGAUCACCCAUGUGGAGC	118 nM	182 nM	–	–
CAGAAUUGAGGAUAUGAUCAAUUUAACAUGAGGAUCACCCAUGUAUGGGAAUGAUUCUGAUCAGAAGGCGAUUCUU	1290 nM	910 nM	–	–
CAGACCGGCAUAGGAUAUGUCGACAUGAGGAUCACCCAUGUAAGCCUUGUCUGGUCCGGUGUGUGACAGAAGGAUGUCGGCCAU	37.7 nM	26.4 nM	–	–
CAGACCGGCGUAGGAUAUGUCGACAUGAGGAUCACCCAUGUAAACCUUGUCUGGUCCGGUGUGUGACAGAAGGAUGUCGGCCAU	14.6 nM	27.9 nM	–	–
CAGAUCGGCUAGGAUAUCCAUGGUAUGUUACGAGGAGAAGGAGUCACAUGAGGAUCACCCAUGUCUCAUACUGA	24.7 nM	31.8 nM	–	–
CAGCGAAAGUAGAAGGCAGUACUGAUACAGUACUGAGGAUAUACAUGAGGAUCACCCAUGUACUUCAGCUGGAAAUAAAUAAAA	5.59 nM	6.32 nM	–	–
CAGCGCUGUCGAGAGGAUAUGCGGUGAUGGACAUGAGGAUCACCCAUGUUAGCGGUAGCAUUACGGUAGAAGGCUCUACAGCUGC	–	–	31 nM	13.2 nM
CAGCGGCAAGGAUAUACAUGAGGAUCACCCAUGUGGUCCCGCUAUAGUAACUUAGCUUGUAGAAGGUGCAGCUA	36.5 nM	218 nM	–	–
CAGCGGUGAGGAUAUACGUAGGUACAGAUCUGUGUGUUCCUACAUGAGGAUCACCCAUGUAGAAGGCAUGGCUG	43 nM	140 nM	–	–
CAGCUGAAAGUCAGGAUAUCUAGAGCGAUAGCUCUAGAGAAGGGACAUGAGGAUCACCCAUGUCACUCCAGCUG	17.1 nM	20.4 nM	–	–
CAGGAUAGAGGAUAUACAUAGAUACAGAUUCAUGUGGUCCUACAUGAGGAUCACCCAUGUAGAAGGCUAUCCUG	166 nM	30 nM	–	–
CAGGUAGACUGAGGAUAUACAAGACUUAGUCUAUCUAGGUCAUUAACCACAUGAGGAUCACCCAUGUAGAAGGCAGUCUGCCUG	17.7 nM	23.9 nM	–	–
CAGGUAGACUGAGGAUAUACACAAAACAGCUAGUCUAUCUAGCUGCUCACAUGAGGAUCACCCAUGUAGAAGGCAGUCUGCCUG	18.4 nM	37.8 nM	–	–
CAGGUAGACUGAGGAUAUACAGACCUAGUCUAUCUAGGUCAAUUCCUUACAUGAGGAUCACCCAUGUAGAAGGCAGUCUGCCUG	18.7 nM	38.8 nM	–	–
CAGUACUGAGGAUAUACAUGAGGAUCACCCAUGUGUUCCAGCUAGGAAACUAGCAAAUGUAGAAGGCAGUACUG	212 nM	317 nM	–	–
